The RNAGym collection of RNA variant scans (doi:10.1126/science.aae0568)
Fewer inactive variants are shown than the library holds.

B1: tRNA (parent)
chain: GUUCCGUUGGCGUAAUGGUAACGCGUCUCCCUCCUAAGGAGAAGACUGCGGGUUCGAGUCCCGUACGGAACG

Variants of: B1
Experiment: yeast fitness relative to wild type (ratio to wild type); higher = fitter; tRNA-Arg(CCU), competitive growth, 37 C, YPD
In short: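 Genotype frequency changes were the basis for Darwinian fitness relative to wild type. The frequencies came from 100-nucleotide paired-end sequencing of gene amplicons from the start population and each end population of pooled yeast strains with tRNA-Arg(CCU) gene variants at the native locus. Competition ran in YPD at 37°C for 24 hours in six replicates, genotypes needed ≥ 100 starting reads, and estimates < 0.5 were set to 0.5.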

Variant	yeast fitness
GUUCCGUUGGCGUAAUGGUAAUGCGUCUACCUCCUAAGGAGAAGACUGCGGGUUCGAGUCCCGUACGGAACG	0.543
GUUCCGUUGGCGUAAUGGUAAGGCGUCUCCCUCCUAAGGAGAAGACGGCGGGUUCGAGUCCCGUAUGGCACG	≤ 0.5
GUUCCGUUGGCGUAAUGGUAAUGCGUCUCCCUCCUAAGGAGUAGACUGGGGGUUCGAGUCCCGUACGGAACG	≤ 0.5
GUUCCGUUGGCGUAAUGGUAAUGAGUCUCCCUCCUAAGGAGAAGACUGCGGGUUCGAGUCCCGUACGGAUCG	≤ 0.5
GUUCCGUUGGCGUAAUGGUAAUGCGUCUUCCUCCUAAGGCGAAGACUGCGGGUUCGAGUCCCGUACGGAACG	0.667
GUUCCGUUGGCGUAAUGGUAAUGCGUCUGCCUCCUUAGGACAAGCCUGUGGGUCCGAGUCUCGUACGGAACG	≤ 0.5
GUUCCGUUGGCGUAAUGGUAAUGCGUCUCCCUCCUAAGGAGAAGACUGCGGGUUCGGGUCCCGUACGGAUCG	0.591
GUUCCGUUGGCGUAAUGGUAAUGCGUCUUCCUCCUAAGGAAAAGACUACGGGUUCGAGUCCAGUACGGAACG	0.611
GUUCCGUUGGCGUAAUGGUAAUGCGUCUCCAUCUUCAGGAGAAGCCUGCGGGUUCGAGUCUCGAACGGAACG	≤ 0.5
GUUCCGUUGGCGUAAUGGUAAUGCGUCUCCCUCCUCAGGAGAAGCCUGCGGGUUGGAGUCCAGUACGAAACG	≤ 0.5
GUUCCGUUGGCGUAAUGGUAAUGCGUCUCCCUCCUAAGGCGAAGACUGCGGGUUCGAGUCCCGUACGGAUCG	0.545
GUUCCGUUGGCGUAAUGGUAAGGCGUCUCCCUCCUAAGGAGAAGACUGCGGGUUCGAGUCCCGGACGGAACG	0.8
GUUCCGUUGGCGUAAUGGUAAUGCGUCUCCCUCCUAAGGAGUAGACUGCGCGUUCGAGUCCUGUACGGAACG	≤ 0.5
GUUCCGUUGGCGUAAUGGUAAGGCGUCUCCCUCCUAAGGAGAAGACUGCGGAUUCGAGUCCCGUACGGAACG	0.772
GUUCCGUUGGCGUAAUGGUAAGGCGACUCCCUCCUAAGGAGAAGACUGCGGGUUCGAGUCCCGUACGGAACG	1.08
GUUCCGUUGGCGUAAUGGUAAUGCGUCUCCCUCCUAAGGAGCAGACUGCGGGUUCGCGUCCCGUACGGAACG	≤ 0.5
GUUCCGUUGGCGUAAUGGUAAUGCGUCUCCCUCCUGAGGAGAAGACUGCGCGUUCGAGUCCCGUCCGGAACG	0.6
GUUCCGUUGGCGUAAUGGUAAUGCGUCUCCCUCCUAAGGAGAAGUCUGCGGGUUCGAGUCCUGUACGGAACG	0.671
GUUCCGUUGGCGUAAUGGUAAGGCGUCUCCCUCCUAAGGAGAAGACAGCGGAUUCGAGUCCCGUACGGAACG	≤ 0.5

Variant	yeast fitness
GUUCCGUUGGCGUAAUGGUAAUGCGUCUCCCUCCUAAGGAGAAGACUGCGGGUUCGAGUCCCGUACGGCACG	0.876
GUUCCGUUGGCGUAAUGGUAAUGGGUCUCGCUCCUAAGGAGAAGACUGCGGGUUCGAGUCCCGUACGGAACG	≤ 0.5
GUUCCGUUGGCGUAAUGGUAAGGCGUCCCCCUCCUAAGGAGAAGACAGCGGGUUCGAGUCCCGUACGGAACG	≤ 0.5
GUUCCGUUGGCGUAAUGGUAAUGCGUUUCCCUCCUAAGGAGAAGACUGCGGGUGCGAGUCCCGUACGGAACG	≤ 0.5
GUUCCGUUGGCGUAAUGGUAAUGCGUCUCCCUCCUAAGGAGAAGACUGCGGGUUCGGGUACCGUACGGAACG	≤ 0.5
GUUCCGUUGGCGUAAUGGUAAUGCGUCUCCCUCAUAAGGAGAAGACUGCGGGUUCCUGUCCCGUACGGAACG	≤ 0.5
GUUCCGUUGGCGUAAUGGUAAGGCGUCCACCUCCUAAGGAGCAGACUGCGGGUUCGAGUCCCGUACGGAACG	≤ 0.5
GUUCCGUUGGCGUAAUGGUAAUGCGUCUCCCUCCUCAGGAGAAGACUGCGGGUUCGAGUCCCGUGCGGAACG	0.564
GUUCCGUUGGCGUAAUGGUAAGGCGUCUCCCUCCCAAGGAGAAGACUGCGGGUUCGCGUCCCGUACGGAACG	0.61
GUUCCGUUGGCGUAAUGGUAAUGCGUCUCACUCCUAAGGUGAUGACUGCGGGUUCGAGUCCCGUACGGAACG	≤ 0.5
GUUCCGUUGGCGUAAUGGUAAUGCGUGUCCUUCCUAAGGAGAAGACUGCGGGUUCGAGUCCCGUACGAAACG	≤ 0.5
GUUCCGUUGGCGUAAUGGUAAUGCGUCUCCCUCCUAAGGGGAUGAGUGGGGGUUCGAGUCCUGUACGGAACG	0.531
GUUCCGUUGGCGUAAUGGUAAGGCGUCUCCCUCCCAAGGAGAAGACUGCGGGUUCGAGUCCCGUACGGAACG	0.8
GUUCCGUUGGCGUAAUGGUAAGGCGACUGCCUCCUAAGGAGAAGACUGCGGGUUCGAGUCCCGUACGGAUCG	0.591
GUUCCGUUGGCGUAAUGGUAAGGCGUCUCCCUCCUAAGGAGAAGACUGCCGGUUCGGGUCCCGUACGGAACG	≤ 0.5
GUUCCGUUGGCGUAAUGGUAAUGCGUCUCCCUCCUAAGGGGAAGACUGCGGGUUCGAGUCCCGUACGGAACG	0.834
GUUCCGUUGGCGUAAUGGUAAGGCGUCUCCCUCCUAAGGAGAAGACUGCGGGUACGAGACUCGUACGGAACG	≤ 0.5
GUUCCGUUGGCGUAAUGGUAAGGCGUCUCCCCCCUAAGGAGAAGACUGCGGGUACGAGUCCCGUGCGGAACG	≤ 0.5
GUUCCGUUGGCGUAAUGGUAAUGCGUCUCCCUCCUAAGGAGAAGGCUGCGGGUUCGAGUCCCGUACGGAACG	0.747
